Results taken from ChEMBL document CHEMBL3739273, “Synthesis, biological activity evaluation and molecular docking studies of novel coumarin substituted thiazolyl-3-aryl-pyrazole-4-carbaldehydes” (Bioorg Med Chem Lett, 2015).
≈ marks a conversion by molar mass, not a printed value. Calls of active or inactive are those of the source. No cut-off for these calls is given here.

How the values were obtained:
Escherichia coli [1] = assay: Antibacterial activity against Escherichia coli ATCC 8739 after 24 hrs by microtiter plate method; type: functional; settings: ATCC 8739, 24 h
Procedure, shortened: (§1)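 Test concentrations reported in µg/mL. Gentamycin sulfate and ampicillin were the reference drugs.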

Staphylococcus aureus [2] = assay: Antibacterial activity against methicillin-resistant Staphylococcus aureus NCTC 13616 after 24 hrs by microtiter plate method; type: functional; settings: NCTC 13616, 24 h
Bacillus spizizenii [3] = assay: Antibacterial activity against Bacillus subtilis ATCC 6633 after 24 hrs by microtiter plate method; type: functional; settings: ATCC 6633, 24 h; procedure, shortened: as §1
Bacillus cereus [4] = assay: Antibacterial activity against Bacillus cereus ATCC 14579 after 24 hrs by microtiter plate method; type: functional; settings: ATCC 14579, 24 h; procedure, shortened: as §1
Escherichia coli [5] = assay: Bactericidal activity against Escherichia coli ATCC 8739 after 24 hrs; type: functional; settings: ATCC 8739, 24 h, read-out: MBC99.9
Procedure, shortened: (§2)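 MBC determined by a standard MBC protocol alongside the MIC, with values in µg/mL. Gentamycin sulfate and ampicillin were the references.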

Staphylococcus aureus [6] = assay: Bactericidal activity against methicillin-resistant Staphylococcus aureus NCTC 13616 after 24 hrs; type: functional; settings: NCTC 13616, 24 h, read-out: MBC99.9
Procedure, shortened: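 MBC determined by a standard MBC protocol run alongside the MIC determination. Gentamycin sulfate and ampicillin served as reference drugs.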

Bacillus spizizenii [7] = assay: Bactericidal activity against Bacillus subtilis ATCC 6633 after 24 hrs; type: functional; settings: ATCC 6633, 24 h, read-out: MBC99.9; procedure, shortened: as §2
Bacillus cereus [8] = assay: Bactericidal activity against Bacillus cereus ATCC 14579 after 24 hrs; type: functional; settings: ATCC 14579, 24 h, read-out: MBC99.9; procedure, shortened: as §2
[9] = Anticancer activity against human DU145 cells assessed as cell viability after 48 hrs by MTT assay; type: functional, cell-based; settings: DU-145, 48 h
Procedure, shortened: (§3)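 MTT cytotoxicity assay in human DU-145 prostate, MCF-7 breast and HeLa cervical cancer cell lines. Doxorubicin was the reference drug.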

MCF7 = assay: Anticancer activity against human MCF7 cells assessed as cell viability after 48 hrs by MTT assay; type: functional, cell-based; settings: MCF7, 48 h; procedure, shortened: as §3
HeLa = assay: Anticancer activity against human HeLa cells assessed as cell viability after 48 hrs by MTT assay; type: functional, cell-based; procedure, shortened: as §3
Bacillus cereus [10] = assay: Antibacterial activity against Bacillus cereus ATCC 14579 assessed as growth inhibition at 100 ug/ml after 24 hrs by agar well diffusion method; type: functional
Procedure, shortened: (§4)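 Agar well diffusion. Compounds were tested at 10, 20, 100, 200 and 300 µg/mL, and the zone of inhibition was measured in mm. Gentamycin sulfate was the reference drug.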

Bacillus spizizenii [11] = assay: Antibacterial activity against Bacillus subtilis ATCC 6633 assessed as growth inhibition at 100 ug/ml after 24 hrs by agar well diffusion method; type: functional, organism-based; procedure, shortened: as §4
Proteus vulgaris [12] = assay: Antibacterial activity against Proteus vulgaris ATCC 13315 assessed as growth inhibition at 100 ug/ml after 24 hrs by agar well diffusion method; type: functional; procedure, shortened: as §4
Staphylococcus aureus [13] = assay: Antibacterial activity against methicillin-resistant Staphylococcus aureus NCTC 13616 assessed as growth inhibition at 100 ug/ml after 24 hrs by agar well diffusion method; type: functional, organism-based
Procedure, shortened: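 Agar well diffusion assay with compounds applied to wells at several concentrations, including the 100 level reported here. The zone of inhibition was measured in mm. Gentamycin sulfate was the standard drug.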

Klebsiella pneumoniae [14] = assay: Antibacterial activity against Klebsiella pneumoniae ATCC 43816 assessed as growth inhibition at 100 ug/ml after 24 hrs by agar well diffusion method; type: functional; procedure, shortened: as §4
Escherichia coli [15] = assay: Antibacterial activity against Escherichia coli ATCC 8739 assessed as growth inhibition at 100 ug/ml after 24 hrs by agar well diffusion method; type: functional; procedure, shortened: as §4
Klebsiella pneumoniae [16] = assay: Antibacterial activity against Klebsiella pneumoniae ATCC 43816 after 24 hrs by microtiter plate method; type: functional; settings: ATCC 43816, 24 h; procedure, shortened: as §1
Proteus vulgaris [17] = assay: Antibacterial activity against Proteus vulgaris ATCC 13315 after 24 hrs by microtiter plate method; type: functional; settings: ATCC 13315, 24 h; procedure, shortened: as §1
Klebsiella pneumoniae [18] = assay: Bactericidal activity against Klebsiella pneumoniae ATCC 43816 after 24 hrs; type: functional; settings: ATCC 43816, 24 h, read-out: MBC99.9; procedure, shortened: as §2
Proteus vulgaris [19] = assay: Bactericidal activity against Proteus vulgaris ATCC 13315 after 24 hrs; type: functional; settings: ATCC 13315, 24 h, read-out: MBC99.9; procedure, shortened: as §2
[20] = n-Octanol-phosphate buffer partition coefficient, log P of the compound at pH 7.4 after 30 mins by shake flask method; type: physicochemical
Procedure, shortened: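 Shake-flask partition between n-octanol and 50 mM phosphate buffer, pH 7.4. P calculated and expressed as logP.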

Cytochrome P450 2A6 = target: T1, Cytochrome P450 2A6 (Homo sapiens, UniProt P11509); assay: Inhibition of human microsomal CYP2A6; type: ADME
T1 sequence (P11509 whole entry): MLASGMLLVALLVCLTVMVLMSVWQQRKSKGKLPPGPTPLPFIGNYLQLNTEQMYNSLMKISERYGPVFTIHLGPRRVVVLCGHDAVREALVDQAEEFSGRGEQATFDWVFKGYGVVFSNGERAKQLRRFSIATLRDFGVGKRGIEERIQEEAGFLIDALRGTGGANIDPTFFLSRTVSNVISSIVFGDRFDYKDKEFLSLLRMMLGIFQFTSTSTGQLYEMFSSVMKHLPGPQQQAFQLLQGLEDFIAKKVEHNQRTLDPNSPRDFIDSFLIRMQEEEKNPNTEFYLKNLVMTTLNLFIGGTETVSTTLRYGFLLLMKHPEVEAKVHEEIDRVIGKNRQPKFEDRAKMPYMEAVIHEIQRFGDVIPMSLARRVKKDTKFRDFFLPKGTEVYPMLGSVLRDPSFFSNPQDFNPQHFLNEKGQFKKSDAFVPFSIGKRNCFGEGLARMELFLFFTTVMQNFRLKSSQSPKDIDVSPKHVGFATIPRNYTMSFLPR

| Compound | MIC (Escherichia coli [1]) [mg/L] | MIC (Staphylococcus aureus [2]) [mg/L] | MIC (Bacillus spizizenii [3]) [mg/L] | MIC (Bacillus cereus [4]) [mg/L] | MBC (Escherichia coli [5]) [mg/L] | MBC (Staphylococcus aureus [6]) [mg/L] | MBC (Bacillus spizizenii [7]) [mg/L] | MBC (Bacillus cereus [8]) [mg/L] | IC50 [9] [µM] | IC50 (MCF7) [µM] | IC50 (HeLa) [µM] | growth inhibition (GI) (Bacillus cereus [10]) | growth inhibition (GI) (Bacillus spizizenii [11]) | growth inhibition (GI) (Proteus vulgaris [12]) | growth inhibition (GI) (Staphylococcus aureus [13]) | MIC (Klebsiella pneumoniae [16]) [mg/L] | MIC (Proteus vulgaris [17]) [mg/L] | MBC (Klebsiella pneumoniae [18]) [mg/L] | MBC (Proteus vulgaris [19]) [mg/L] | Ki (Cytochrome P450 2A6) [µM] | further results |
| --- | --- | --- | --- | --- | --- | --- | --- | --- | --- | --- | --- | --- | --- | --- | --- | --- | --- | --- | --- | --- | --- |
| CC1(C)S[C@@H]2[C@H](NC(=O)[C@H](N)c3ccccc3)C(=O)N2[C@H]1C(=O)O [AMPICILLIN] | 10 (≈ 28.6 µM) | 4 (≈ 11.4 µM) | 5 (≈ 14.3 µM) | 4 (≈ 11.4 µM) | 18 (≈ 51.5 µM) | 6 (≈ 17.2 µM) | 10 (≈ 28.6 µM) | 8 (≈ 22.9 µM) |  |  |  |  |  |  |  |  |  |  |  |  |  |
| O=Cc1cn(-c2nc(-c3cc4cc(Br)ccc4oc3=O)cs2)nc1-c1ccccc1 | 118 (≈ 247 µM) | 116 (≈ 243 µM) | 125 (≈ 261 µM) | 129 (≈ 270 µM) | 240 (≈ 502 µM) | 175 (≈ 366 µM) | 250 (≈ 523 µM) | 260 (≈ 544 µM) | 35 | 18.2 | 11 | Active | Active | Active | Active | 117 (≈ 244 µM) | 124 (≈ 259 µM) | 175 (≈ 366 µM) | 250 (≈ 523 µM) | 0.00602 | growth inhibition (GI) (Klebsiella pneumoniae [14]): Active; growth inhibition (GI) (Escherichia coli [15]): Active; logD at 0.5 h [20]: 3.3 |
| Cc1ccc(-c2nn(-c3nc(-c4cc5cc(Br)ccc5oc4=O)cs3)cc2C=O)cc1 | 135 (≈ 273 µM) | 138 (≈ 280 µM) | 125 (≈ 254 µM) | 126 (≈ 256 µM) | 270 (≈ 548 µM) | 275 (≈ 559 µM) | 250 (≈ 508 µM) | 250 (≈ 508 µM) | 20.9 | 35.2 | 14.1 | Active | Active | Active | Active | 124 (≈ 252 µM) | 122 (≈ 247 µM) | 250 (≈ 508 µM) | 240 (≈ 487 µM) | 0.00154 | growth inhibition (GI) (Klebsiella pneumoniae [14]): Active; growth inhibition (GI) (Escherichia coli [15]): Active |
| O=Cc1cn(-c2nc(-c3cc4ccccc4oc3=O)cs2)nc1-c1ccccc1 | 135 (≈ 338 µM) | 150 (≈ 376 µM) | 132 (≈ 330 µM) | 145 (≈ 363 µM) | 270 (≈ 676 µM) | 300 (≈ 751 µM) | 260 (≈ 651 µM) | 290 (≈ 726 µM) | > 100 | > 100 | > 100 |  |  |  | inactive | 150 (≈ 376 µM) | 133 (≈ 333 µM) | 225 (≈ 563 µM) | 200 (≈ 501 µM) | 0.013 |  |
| O=Cc1cn(-c2nc(-c3cc4cc(Cl)cc(Cl)c4oc3=O)cs2)nc1-c1ccc(Cl)cc1 | 111 (≈ 221 µM) | 112 (≈ 224 µM) | 111 (≈ 220 µM) | 112 (≈ 223 µM) | 220 (≈ 438 µM) | 225 (≈ 448 µM) | 165 (≈ 328 µM) | 220 (≈ 438 µM) | 30.9 | 21.7 | 10.3 | Active | Active |  | Active | 105 (≈ 209 µM) | 113 (≈ 225 µM) | 155 (≈ 308 µM) | 225 (≈ 448 µM) | 0.0027 | logD at 0.5 h [20]: 3 |
| O=Cc1cn(-c2nc(-c3cc4cc(Cl)ccc4oc3=O)cs2)nc1-c1ccccc1 | 135 (≈ 310 µM) | 150 (≈ 346 µM) | 130 (≈ 298 µM) | 139 (≈ 319 µM) | 265 (≈ 611 µM) | 300 (≈ 691 µM) | 190 (≈ 438 µM) | 275 (≈ 634 µM) | > 100 | > 100 | 12.8 |  |  |  | inactive | 129 (≈ 297 µM) | 130 (≈ 300 µM) | 190 (≈ 438 µM) | 260 (≈ 599 µM) | 0.00258 |  |
